Laboratory results reported in ChEMBL document CHEMBL3124849, “Total synthesis of burkholdacs A and B and 5,6,20-tri-epi-burkholdac A: HDAC inhibition and antiproliferative activity” (Eur J Med Chem, 2014).

Tests used:
[1] = Selectivity index, ratio of IC50 for mouse HDAC6 to IC50 for human HDAC1
Method in brief: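 Ratio of HDAC6 IC50 to HDAC1 IC50. Both enzymes were FLAG-immunopurified from transfected 293T cells: human HDAC1 and mouse HDAC6. Each was assayed on Ac-KGLGK(Ac)-MCA with 100 µM DTT at 37 °C for 30 min, developed with trypsin, and AMC read by fluorescence. IC50s are means of ≥3 curves.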

SNB-75 = test: Cytotoxicity against human SNB75 cells by SRB assay; assay type: functional
Method in brief: (§1)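 Tested at the Japanese Foundation for Cancer Research panel of 39 human cancer cell lines. Five concentrations per compound, spanning 10^-10 to 10^-6 M or 10^-8 to 10^-4 M. Growth measured by sulforhodamine B colorimetry. GI50 is the concentration giving 50% growth inhibition relative to control.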

ACHN = test: Cytotoxicity against human ACHN cells by SRB assay; assay type: functional; method in brief: as §1
[2] = Cytotoxicity against human HBC4 cells by SRB assay; assay type: functional; method in brief: as §1
NCI-H23 = test: Cytotoxicity against human NCI-H23 cells by SRB assay; assay type: functional; method in brief: as §1
HCT-116 = test: Cytotoxicity against human HCT116 cells by SRB assay; assay type: functional; method in brief: as §1
[3] = Cytotoxicity against human MKN45 cells by SRB assay; assay type: functional; settings: MKN-45; method in brief: as §1
OVCAR-8 = test: Cytotoxicity against human OVCAR8 cells by SRB assay; assay type: functional; method in brief: as §1
Histone deacetylase 1 [4] = target: T1, Histone deacetylase 1 (Homo sapiens, UniProt Q13547); test: Inhibition of human HDAC1 expressed in human 293T cells using Ac-KGLGK(Ac)-MCA as substrate after 30 mins by fluorescence assay
HCC 2998 = test: Cytotoxicity against human HCC2998 cells by SRB assay; assay type: functional; method in brief: as §1
NCI-H522 = test: Cytotoxicity against human NCI-H522 cells by SRB assay; assay type: functional; method in brief: as §1
U-251 = test: Cytotoxicity against human U251 cells by SRB assay; assay type: functional; method in brief: as §1
[5] = Cytotoxicity against human MKN1 cells by SRB assay; assay type: functional; settings: MKN-1; method in brief: as §1
Histone deacetylase 1 [6] = target: T1, Histone deacetylase 1; test: Ratio of FK228 IC50 to compound IC50 for human HDAC1 expressed in human 293T cells; assay type: cell-based
Method in brief: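 FLAG-tagged human HDAC1 was expressed transiently in 293T cells (pcDNA3-HDAC1), immunoprecipitated with anti-FLAG M2 and eluted with FLAG peptide. Enzyme was incubated with 2 mM stock Ac-KGLGK(Ac)-MCA in 20 mM Tris-HCl pH 8.0, 150 mM NaCl, 10% glycerol, 100 μM DTT, for 30 min at 37 °C. Trypsin then released AMC, read by fluorescence. IC50 is the mean of ≥3 dose-response curves; FK228 reference run alongside.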

St-4 = test: Cytotoxicity against human St-4 cells by SRB assay; assay type: functional; method in brief: as §1
[7] = Cytotoxicity against human HBC5 cells by SRB assay; assay type: functional; method in brief: as §1
SF-539 = test: Cytotoxicity against human SF539 cells by SRB assay; assay type: functional; method in brief: as §1
LOX IMVI = test: Cytotoxicity against human LOXIMVI cells by SRB assay; assay type: functional; method in brief: as §1
SK-OV-3 = test: Cytotoxicity against human SKOV3 cells by SRB assay; assay type: functional; method in brief: as §1
MDA-MB-231 = test: Cytotoxicity against human MDA-MB-231 cells by SRB assay; assay type: functional; method in brief: as §1
SF-268 = test: Cytotoxicity against human SF268 cells by SRB assay; assay type: functional; method in brief: as §1
A549 = test: Cytotoxicity against human A549 cells by SRB assay; assay type: functional; method in brief: as §1
PC-3 = test: Cytotoxicity against human PC3 cells by SRB assay; assay type: functional; method in brief: as §1
[8] = Cytotoxicity against human DMS114 cells by SRB assay; assay type: functional; settings: DMS-114; method in brief: as §1
[9] = Cytotoxicity against human MKN74 cells by SRB assay; assay type: functional; settings: MKN-74; method in brief: as §1
[10] = Cytotoxicity against human MKN28 cells by SRB assay; assay type: functional; settings: MKN-28; method in brief: as §1
[11] = Cytotoxicity against human SNB78 cells by SRB assay; assay type: functional; settings: SNB-78; method in brief: as §1
HCT-15 = test: Cytotoxicity against human HCT15 cells by SRB assay; assay type: functional; method in brief: as §1
DU-145 = test: Cytotoxicity against human DU145 cells by SRB assay; assay type: functional; method in brief: as §1
OVCAR-3 = test: Cytotoxicity against human OVCAR3 cells by SRB assay; assay type: functional; method in brief: as §1
[12] = target: T2, Protein deacetylase HDAC6 (Mus musculus, UniProt Q9Z2V5); test: Inhibition of mouse HDAC6 expressed in human 293T cells using Ac-KGLGK(Ac)-MCA as substrate after 30 mins by fluorescence assay; assay type: cell-based
T2 sequence (Q9Z2V5 whole entry): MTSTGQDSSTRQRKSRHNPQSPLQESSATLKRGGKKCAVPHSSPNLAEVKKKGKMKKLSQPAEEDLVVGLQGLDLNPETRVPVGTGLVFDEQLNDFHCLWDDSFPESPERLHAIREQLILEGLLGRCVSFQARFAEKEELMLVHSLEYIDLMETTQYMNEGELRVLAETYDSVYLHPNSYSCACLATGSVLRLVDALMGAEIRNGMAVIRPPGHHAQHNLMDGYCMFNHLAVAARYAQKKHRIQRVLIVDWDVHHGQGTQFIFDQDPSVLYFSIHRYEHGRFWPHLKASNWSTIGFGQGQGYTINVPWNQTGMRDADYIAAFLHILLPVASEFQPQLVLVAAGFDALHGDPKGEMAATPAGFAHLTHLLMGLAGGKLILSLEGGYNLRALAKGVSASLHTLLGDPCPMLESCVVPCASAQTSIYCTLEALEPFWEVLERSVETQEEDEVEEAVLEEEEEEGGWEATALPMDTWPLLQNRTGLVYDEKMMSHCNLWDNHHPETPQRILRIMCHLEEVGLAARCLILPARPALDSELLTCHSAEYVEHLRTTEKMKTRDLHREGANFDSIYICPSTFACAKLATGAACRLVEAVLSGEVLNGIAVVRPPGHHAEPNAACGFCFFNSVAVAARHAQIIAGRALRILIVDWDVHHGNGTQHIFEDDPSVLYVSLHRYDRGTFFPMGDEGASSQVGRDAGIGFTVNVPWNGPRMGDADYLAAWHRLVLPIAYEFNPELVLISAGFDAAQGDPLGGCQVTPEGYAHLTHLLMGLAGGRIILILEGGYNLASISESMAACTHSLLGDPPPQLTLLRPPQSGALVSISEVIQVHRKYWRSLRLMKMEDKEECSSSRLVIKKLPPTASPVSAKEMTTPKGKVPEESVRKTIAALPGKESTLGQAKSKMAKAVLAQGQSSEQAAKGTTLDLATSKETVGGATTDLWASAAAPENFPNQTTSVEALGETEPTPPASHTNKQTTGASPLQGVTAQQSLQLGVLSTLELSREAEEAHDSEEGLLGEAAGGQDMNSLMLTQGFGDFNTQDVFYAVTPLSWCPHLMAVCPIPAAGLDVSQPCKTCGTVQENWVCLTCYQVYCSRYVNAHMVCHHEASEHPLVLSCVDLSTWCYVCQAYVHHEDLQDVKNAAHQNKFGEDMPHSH

SF-295 = test: Cytotoxicity against human SF295 cells by SRB assay; assay type: functional; method in brief: as §1
[13] = Cytotoxicity against human DMS273 cells by SRB assay; assay type: functional; settings: DMS-273; method in brief: as §1
NCI-H226 = test: Cytotoxicity against human NCI-H226 cells by SRB assay; assay type: functional; method in brief: as §1
[14] = Cytotoxicity against human RXF631L cells by SRB assay; assay type: functional; settings: RXF 631; method in brief: as §1
HT-29 = test: Cytotoxicity against human HT-29 cells by SRB assay; assay type: functional; method in brief: as §1
[15] = Cytotoxicity against human OVCAR5 cells by SRB assay; assay type: functional; settings: OVCAR-5; method in brief: as §1
KM12 = test: Cytotoxicity against human KM12 cells by SRB assay; assay type: functional; method in brief: as §1
MCF7 = test: Cytotoxicity against human MCF7 cells by SRB assay; assay type: functional; method in brief: as §1
[16] = Cytotoxicity against human MKN7 cells by SRB assay; assay type: functional; settings: MKN-7; method in brief: as §1
[17] = Cytotoxicity against human OVCAR4 cells by SRB assay; assay type: functional; settings: OVCAR-4; method in brief: as §1
[18] = Cytotoxicity against human BSY1 cells by SRB assay; assay type: functional; settings: BSY-1; method in brief: as §1
NCI-H460 = test: Cytotoxicity against human NCI-H460 cells by SRB assay; assay type: functional; method in brief: as §1

T1 sequence (Q13547 whole entry): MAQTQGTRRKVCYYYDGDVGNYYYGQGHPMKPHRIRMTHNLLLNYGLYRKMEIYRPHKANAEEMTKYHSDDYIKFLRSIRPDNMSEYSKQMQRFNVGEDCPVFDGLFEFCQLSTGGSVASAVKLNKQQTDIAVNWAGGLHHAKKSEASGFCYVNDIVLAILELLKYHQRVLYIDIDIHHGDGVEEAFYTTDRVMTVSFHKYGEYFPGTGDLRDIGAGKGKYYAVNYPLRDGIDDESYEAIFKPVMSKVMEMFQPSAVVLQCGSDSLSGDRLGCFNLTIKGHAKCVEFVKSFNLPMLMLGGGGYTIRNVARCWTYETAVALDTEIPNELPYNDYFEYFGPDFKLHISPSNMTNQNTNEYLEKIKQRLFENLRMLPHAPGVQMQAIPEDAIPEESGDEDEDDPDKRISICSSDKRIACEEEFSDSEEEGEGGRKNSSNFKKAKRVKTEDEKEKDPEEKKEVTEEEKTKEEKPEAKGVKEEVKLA

**Q.** Which Ratio IC50 [1] does the source give for `CC(C)[C@H]1NC(=O)[C@H]2CSSCC/C=C/[C@H](CC(=O)N[C@H](C)C(=O)N2)OC(=O)C[C@@H]1O` here?
**A.** The Ratio IC50 was 485.

**Q.** With `CC[C@H](C)[C@H]1NC(=O)[C@H]2CSSCC/C=C/[C@H](CC(=O)N[C@H](CCSC)C(=O)N2)OC(=O)C[C@@H]1O` [THAILANDEPSIN A] as the molecule, how does the GI50 (SNB-75) read?
**A.** Its GI50 is 1.4 nM.

**Q.** And the GI50 (ACHN)?
**A.** Its GI50 is 6.6 nM.

**Q.** What about the GI50 [2] of the same molecule?
**A.** The GI50 was 3.8 nM.

**Q.** And the GI50 (NCI-H23)?
**A.** The GI50 was 3.3 nM.

**Q.** What about the GI50 (HCT-116) of the same molecule?
**A.** Its GI50 is 0.51 nM.

**Q.** And the GI50 [3]?
**A.** Its GI50 is 14 nM.

**Q.** What about the GI50 (OVCAR-8) of the same molecule?
**A.** Its GI50 is 0.72 nM.

**Q.** What about the IC50 (Histone deacetylase 1 [4]) of the same molecule?
**A.** Its IC50 is 1 nM.

**Q.** And the GI50 (HCC 2998)?
**A.** Its GI50 is 2.6 nM.

**Q.** What about the GI50 (NCI-H522) of the same molecule?
**A.** The GI50 was 0.42 nM.

**Q.** What about the GI50 (U-251) of the same molecule?
**A.** The GI50 was 4.4 nM.

**Q.** What about the GI50 [5] of the same molecule?
**A.** The GI50 was 2.5 nM.

**Q.** And the Ratio IC50 (Histone deacetylase 1 [6])?
**A.** Its Ratio IC50 is 3.

**Q.** What about the GI50 (St-4) of the same molecule?
**A.** The GI50 was 1.1 nM.

**Q.** And the GI50 [7]?
**A.** Its GI50 is 2.3 nM.

**Q.** And the GI50 (SF-539)?
**A.** Its GI50 is 0.7 nM.

**Q.** What about the GI50 (LOX IMVI) of the same molecule?
**A.** The GI50 was 2.5 nM.

**Q.** And the GI50 (SK-OV-3)?
**A.** The GI50 was 1.9 nM.

**Q.** And the GI50 (MDA-MB-231)?
**A.** The GI50 was 2.6 nM.

**Q.** What about the GI50 (SF-268) of the same molecule?
**A.** The GI50 was 4.1 nM.

**Q.** What about the GI50 (A549) of the same molecule?
**A.** Its GI50 is 0.85 nM.

**Q.** And the GI50 (PC-3)?
**A.** The GI50 was 8.3 nM.

**Q.** And the GI50 [8]?
**A.** The GI50 was 3.2 nM.

**Q.** What about the GI50 [9] of the same molecule?
**A.** The GI50 was 2.9 nM.

**Q.** What about the GI50 [10] of the same molecule?
**A.** The GI50 was 16 nM.

**Q.** What about the GI50 [11] of the same molecule?
**A.** Its GI50 is 11 nM.

**Q.** And the GI50 (HCT-15)?
**A.** The GI50 was 100 nM.

**Q.** What about the Ratio IC50 [1] of the same molecule?
**A.** Its Ratio IC50 is 992.

**Q.** What about the GI50 (DU-145) of the same molecule?
**A.** Its GI50 is 3.1 nM.

**Q.** And the GI50 (OVCAR-3)?
**A.** The GI50 was 2.8 nM.

**Q.** What about the IC50 [12] of the same molecule?
**A.** Its IC50 is 992 nM.

**Q.** What about the GI50 (SF-295) of the same molecule?
**A.** Its GI50 is 2.3 nM.

**Q.** And the GI50 [13]?
**A.** Its GI50 is 2.7 nM.

**Q.** And the GI50 (NCI-H226)?
**A.** Its GI50 is 2.7 nM.

**Q.** And the GI50 [14]?
**A.** The GI50 was 2.3 nM.

**Q.** And the GI50 (HT-29)?
**A.** Its GI50 is 0.74 nM.

**Q.** And the GI50 [15]?
**A.** Its GI50 is 1.6 nM.

**Q.** And the GI50 (KM12)?
**A.** Its GI50 is 3.6 nM.

**Q.** And the GI50 (MCF7)?
**A.** Its GI50 is 2.8 nM.

**Q.** And the GI50 [16]?
**A.** The GI50 was 10 nM.

**Q.** And the GI50 [17]?
**A.** The GI50 was 5 nM.

**Q.** And the GI50 [18]?
**A.** Its GI50 is 5 nM.

**Q.** And the GI50 (NCI-H460)?
**A.** Its GI50 is 0.53 nM.
